Source: PubChem (several laboratories)
Sampled rows, rich in hits. Any-hit rate of the full collection: about 2.6%.
SENP8 block-1 = SENP8 protease inhibitors, primary screen, biochemical, luminescence; actives 1.2% (n = 330,000); purified SENP8, Z-RLRGG-aminoluciferin cleavage; Sentrin-specific protease 8 (Homo sapiens), Q96LD8; inhibition, % at 10 µM; in the data active = inhibition above about 50%
SENP6 block = SENP6 protease inhibitors, primary screen, biochemical, luminescence, uHTS; actives 1.8% (n = 330,000); Sentrin-specific protease 6 (Homo sapiens), Q9GZR1; inhibition, % at 10 µM; Recombinant SENP6 catalytic domain, aminoluciferin luminescence;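 active = inhibition above about 50% at the single tested dose, limit read from the data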;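 also: plate controls were DMSO wells with enzyme for no effect and DMSO wells lacking enzyme for full effect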
SENP1 FRET inh = human SENP1 catalytic domain inhibitors, primary screen, biochemical, FRET, uHTS. recombinant SENP1 catalytic domain, CyPet-SUMO1-YPet FRET cleavage. inhibition, % at 10 µM. actives 0.21% (n = 360,000). AID 624204, 2012;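 active = inhibition at least 30% at 10 µM, raw YFP signal under a set limit, fluorescence ratio 0.5 to 1.5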;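 also: 0% = enzyme with DMSO and 100% = no enzyme wells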
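system = hSENP1 catalytic domain, recombinant | reagent = SFCypet-SUMO1-SFYpet substrate at 25 nM | doses = one dose per compound, 10 µM, 0.5% DMSO | incubation = enzyme reaction for 50 min at room temperature, dark | measured by = FRET, CFP and YFP emission | controls = no-enzyme low, enzyme-DMSO high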
Platelet DG rel = inhibitors of platelet dense granule secretion, primary screen, cell-based, MLPCN, human platelets | human platelet-rich plasma, SFLLRN dense granule ATP release, luminescence | inhibition, %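 (compounds screened at 7.5 µM in platelet-rich plasma)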 | actives 0.22% (n = 300,000) | AID 1663, 2009;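 active = mean replicate score, as percent of positive control, at or above 50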
SENP8 block-2 = human SENP8 protease inhibitors, primary screen, biochemical, fluorescence, Nedd8 protein substrate, uHTS; actives 0.64% (n = 360,000); recombinant SENP8; inhibition, % at 20 µM; Sentrin-specific protease 8 (Homo sapiens), Q96LD8; in the data active = inhibition mostly above about 40%, no sharp cut-off; inactive = mostly below about 27%
SENP7 inh = SENP7 protease inhibitors, primary screen, biochemical, luminescence, uHTS. Sentrin-specific protease 7 (Homo sapiens), Q9BQF6. recombinant SENP7, Z-RLRGG-aminoluciferin luminescence, 40 min. inhibition, % at 5 µM. actives 1.5% (n = 330,000). AID 434973, 2010;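 active = inhibition above about 50% at the single test dose, limit read from the data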;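 also: plate controls were DMSO with enzyme for no effect and no enzyme buffer wells for full effect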
Target sequence (Q9BQF6 706-1050 limits assumed): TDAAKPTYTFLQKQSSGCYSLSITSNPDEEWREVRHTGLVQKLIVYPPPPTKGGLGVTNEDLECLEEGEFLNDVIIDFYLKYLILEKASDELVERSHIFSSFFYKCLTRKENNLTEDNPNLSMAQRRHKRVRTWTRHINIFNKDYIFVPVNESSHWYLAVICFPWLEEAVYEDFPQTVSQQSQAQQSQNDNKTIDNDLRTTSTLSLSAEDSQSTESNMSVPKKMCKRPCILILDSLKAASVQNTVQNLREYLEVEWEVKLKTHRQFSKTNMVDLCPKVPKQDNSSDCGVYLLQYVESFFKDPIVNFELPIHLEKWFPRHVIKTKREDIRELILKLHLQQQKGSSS
SENP8 conf = SENP8 protease inhibitors, retest, confirmation, biochemical, luminescence, single concentration | inhibition, % at 12.5 µM | actives 40% (n = 6,200) | Recombinant SENP8, Z-RLRGG-aminoluciferin luminescence, 60 min | shares compounds with SENP7 inh;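 active = mean inhibition across replicates above about 50%, limit read from the data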
SENP6 confirm = SENP6 protease inhibitors, confirmation, biochemical, luminescence, single concentration. shares compounds with SENP7 inh. recombinant SENP6, Z-RLRGG-aminoluciferin luminescence. inhibition, % at 12.5 µM. actives 58% (n = 6,200). AID 488915, 2010
SENP7 confirm = SENP7 protease inhibitors, retest, confirmation, biochemical, luminescence, single concentration. shares compounds with SENP7 inh. recombinant SENP7, Z-RLRGG-aminoluciferin luminescence, 40 min. inhibition, % at 12.5 µM. actives 69% (n = 6,200)
Casp3 SENP sel = caspase-3 protease inhibitors, confirmation, selectivity assay for SENP inhibitor project, biochemical, single concentration; actives 60% (n = 6,200); purified caspase-3, Z-DEVD-aminoluciferin luminescence, 60 min; shares compounds with SENP7 inh; inhibition, % at 12.5 µM;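 active = mean inhibition above about 50%, limit read from the data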;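 also: plate controls were enzyme with DMSO for no effect and wells without caspase-3 for full effect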
Target sequence (P42574 28-227 limits assumed): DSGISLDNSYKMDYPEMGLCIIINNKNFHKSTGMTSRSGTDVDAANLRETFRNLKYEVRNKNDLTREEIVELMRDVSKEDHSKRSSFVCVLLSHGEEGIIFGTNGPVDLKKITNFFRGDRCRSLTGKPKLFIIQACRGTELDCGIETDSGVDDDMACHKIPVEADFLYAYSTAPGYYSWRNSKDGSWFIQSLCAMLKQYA
SENP luc ctr = luminescence interference (SENP counter-screen). inhibition, % at 12.5 µM. Pre-incubated SENP8/Z-RLRGG-aminoluciferin, luciferase luminescence interference. shares compounds with SENP7 inh. actives 39% (n = 6,200);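 active = mean inhibition above about 50% when retested at one dose, limit read from the data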;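 also: plate controls were DMSO wells with completed reaction for no effect and substrate without enzyme for full effect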
Active calls of the source: *; ? = inconclusive; · = not tested or not shown.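 The calls were made as follows, unless noted: active = mean inhibition above about 50% in the one-dose retest (limit read from the data); inactive = the rest.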

SMILES	SENP8 block-1	SENP6 block	SENP1 FRET inh	Platelet DG rel	SENP8 block-2	SENP7 inh	SENP8 conf	SENP6 confirm	SENP7 confirm	Casp3 SENP sel	SENP luc ctr
CCOC(=O)c1cc(=O)n2c(nc3ccccc32)[nH]1	76*	84*	-1	9	-471	79*	82*	83*	96*	94*	56*
COC(=O)c1sc(NC(=S)NC(=O)c2ccccc2Cl)nc1C	36	62*	-1	-3	13	27	-16	-20	-2	13	-1
CC1=NN(C(=O)CCc2ccc3c(c2)OCO3)C(O)(C(F)(F)F)C1 (stereo not given)	0	0	1	0	15	6	·	·	·	·	·
CSc1cccc(CN2CCC(CCC(=O)NC3CC3)CC2)c1	11	-5	0	1	22	1	·	·	·	·	·
O=C(/C=C/c1ccc(O)c(O)c1)NC(=O)c1ccccc1O	69*	74*	3	1	-7	59*	0	64*	90*	38	74*
Nc1ccn([C@@H]2O[C@H](C(=O)N3CCN(Cc4ccccn4)CC3)[C@@H](O)[C@H]2O)c(=O)n1	·	·	-2	·	4	·	·	·	·	·	·
Cc1ccccc1C(=O)Nc1ccc2c(c1)nc(CCNC(=O)c1ccco1)n2C	3	7	2	8	4	1	·	·	·	·	·
CCN(CC)CCOC(=O)c1cc(Cl)c(N)cc1OC	-2	0	0	·	-30	5	·	·	·	·	·
O=C(O)c1csc(-c2cccs2)n1	57*	-8	2	0	-8	-4	2	2	2	-2	-1
N#C/C(=C/c1ccc(N2CCOCC2)c([N+](=O)[O-])c1)C(N)=O	-7	-2	2	29	14	90*	21	8	5	4	2
Clc1ccccc1/C=C/c1nc(-c2ccccn2)no1	95*	96*	5	?	14	100*	99*	100*	103*	98*	74*
CC(OC(=O)CNC(=O)C12CC3CC(CC(C3)C1)C2)C(=O)Nc1ccc(N2CCOCC2)cc1 (stereo not given)	4	-2	1	85*	35	-1	·	·	·	·	·
CC(=O)CSc1ccc(-c2nc3ccccc3[nH]2)cn1	48	78*	0	11	-138	73*	70*	67*	88*	86*	72*
COc1ccc(C/C(=N\OC(C)=O)c2ccc(OC)cc2)cc1	91*	96*	0	3	10	98*	92*	96*	102*	96*	95*
O=C(O)CC(CC(=O)Nc1ccc(-n2ccc(C(F)(F)F)n2)cc1)c1ccccc1 (stereo not given)	5	1	-1	-15	5	3	·	·	·	·	·
C[C@H]1CN([C@@H](C)CO)C(=O)CCCn2nncc2CO[C@H]1CN(C)C(=O)c1ccc(N2CCN(C)CC2)cc1	·	·	0	·	2	·	·	·	·	·	·
COc1ccc(C(=O)O/N=C(\N)c2ccccn2)cc1	96*	97*	5	34	14	101*	99*	100*	104*	99*	97*
CCOC(=O)c1cccc(NC(=O)Nc2ccc(OCC)cc2)c1	-17	-44	-1	3	-2	-10	·	·	·	·	·
CC(C)C1/C(=N/O)CC(c2ccccc2)NC1c1ccccc1 (stereo not given)	-3	-16	1	-6	8	6	·	·	·	·	·
O=C(NCc1ccncc1)c1ccc(NS(=O)(=O)c2ccc(F)cc2)cc1	-3	-12	0	·	5	3	·	·	·	·	·
COc1ccc(NC(=O)Nc2ccc(OC)cc2)cc1	-4	-18	1	10	20	15	·	·	·	·	·
COc1ccccc1CNc1ncccc1[N+](=O)[O-]	-14	-2	-8	-5	21	1	·	·	·	·	·
CS(=O)(=O)Nc1ccc(C(=O)Nc2ccc3ccccc3c2)cc1	-1	37	1	-2	1	58*	4	1	65*	48	25
Cc1cc(NC(=O)c2sc3ccccc3c2O)no1	75*	89*	-126	-1	-370	73*	86*	85*	98*	92*	65*
Fc1cccc(/C=N/Nc2nccnc2Cl)c1	93*	97*	-1	?	-220	99*	96*	96*	102*	98*	96*
SMILES	SENP8 block-1	SENP6 block	SENP1 FRET inh	Platelet DG rel	SENP8 block-2	SENP7 inh	SENP8 conf	SENP6 confirm	SENP7 confirm	Casp3 SENP sel	SENP luc ctr
Cc1c(C(=O)N2CCCCC2)c(S(=O)(=O)N2c3ccccc3CC2C)c(C)n1C (stereo not given)	19	-2	0	-32	16	1	·	·	·	·	·
CCN(CC(=O)Nc1ccc2c(c1)OCCO2)C(=O)c1ccccc1Br	12	-4	1	·	4	1	·	·	·	·	·
O=C(NNC(=S)Nc1ccc(F)cc1F)c1ccco1	3	5	1	-3	-4	18	·	·	·	·	·
CC(=O)c1ccc(N/C=C/C(=O)c2ccc(Br)cc2)cc1	3	2	-130	-2	-487	1	·	·	·	·	·
N#Cc1ccsc1NC(=O)CCc1ccccc1	60*	23	-8	3	8	70*	14	28	68*	53*	47
O=C(N/N=C1\CCCc2ccccc21)c1ccccc1Cl	-1	18	1	9	6	4	·	·	·	·	·
COc1cccc(NC(=O)Nc2ccc3c(c2)CCC3)c1	52*	58*	0	14	4	67*	1	14	83*	·	31
